In ChEMBL document CHEMBL4138271, “Crystal Structures and Human Leukemia Cell Apoptosis Inducible Activities of Parthenolide Analogues Isolated from Piptocoma rufescens” (J Nat Prod, 2018) one finds Activity, inhibition and IC50 data, which are given here for two compounds.

Molecules are shown by their SMILES. Calls of active or inactive are those of the source. The rule behind the calls is not given here.

The subject of assay [1] is EOL1. The experiment in a line: Induction of apoptosis in human EOL-1 cells assessed as caspase-3 activation at 10 nM after 72 hrs by immunoblotting analysis. It is filed as functional, cell-based. The procedure, abridged:
(§1)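 EOL-1 cells (RPMI 1640, 10% FBS, 37 °C, 5% CO2) exposed 72 h; compounds at 10 μM, PKC412 at 10 nM. Harvested, PBS-washed, lysed in hypertonic NP-40 buffer with protease/phosphatase inhibitors; SDS-PAGE, PVDF transfer, rabbit monoclonal cleaved caspase-3 (Asp175) antibody 12 h, secondary 1 h, chemiluminescent detection; β-actin loading control. Representative blots of three independent experiments.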

Assay [2] has as its system MOLM-13. The assay is described as follows: Induction of apoptosis in human MOLM13 cells assessed as caspase-3 activation at 10 nM after 72 hrs by immunoblotting analysis. It is filed as functional, cell-based. The procedure, abridged:
(§2)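 MOLM-13 cells treated 72 h with test compounds at 10 μM or PKC412 at 10 nM. Cells washed in ice-cold PBS, lysed at 10^8 cells/mL in NP-40 hypertonic buffer (pH 7.5) with protease/phosphatase inhibitors, then run on SDS-PAGE and PVDF. Blots probed 12 h with rabbit monoclonal cleaved caspase-3 (Asp175), β-actin as loading control. Representative of three independent experiments.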

In assay [3] the target is Transcription factor p65 (Homo sapiens) (UniProt Q04206). The experiment in a line: Inhibition of NFkappaB p65 in human MOLM13 cells at 10 uM after 72 hrs by immunoblotting method. It is filed as cell-based. Put shortly: (§3)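 MOLM-13 or EOL-1 cells treated 72 h at 10 μM. Cells washed in ice-cold PBS and lysed in hypertonic NP-40 buffer (10 mM HEPES pH 7.5, 0.5 M NaCl) with protease/phosphatase inhibitors. Protein measured by BCA; SDS-PAGE onto PVDF. Probed 12 h with rabbit monoclonal NF-κB-p65 antibody, goat β-actin as loading control, then chemiluminescence. Blots representative of three independent experiments.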
Chain of Transcription factor p65 (Homo sapiens) (Q04206 whole entry): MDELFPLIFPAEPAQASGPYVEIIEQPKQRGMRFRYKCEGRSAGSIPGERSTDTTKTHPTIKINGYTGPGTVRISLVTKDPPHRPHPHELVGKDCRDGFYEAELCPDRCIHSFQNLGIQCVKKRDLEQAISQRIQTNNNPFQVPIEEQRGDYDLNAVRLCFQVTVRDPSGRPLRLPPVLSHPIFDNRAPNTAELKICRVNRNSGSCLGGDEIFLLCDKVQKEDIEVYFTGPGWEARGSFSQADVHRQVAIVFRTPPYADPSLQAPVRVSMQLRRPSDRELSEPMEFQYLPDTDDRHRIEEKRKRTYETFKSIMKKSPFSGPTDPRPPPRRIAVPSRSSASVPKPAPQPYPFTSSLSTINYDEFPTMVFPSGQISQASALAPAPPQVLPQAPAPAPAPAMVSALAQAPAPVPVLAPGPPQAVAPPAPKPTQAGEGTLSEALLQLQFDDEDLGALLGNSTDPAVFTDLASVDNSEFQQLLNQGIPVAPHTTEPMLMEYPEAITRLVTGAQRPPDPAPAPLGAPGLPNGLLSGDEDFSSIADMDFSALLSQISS

Assay [4] deals with EOL1. The experiment in a line: Induction of apoptosis in human EOL-1 cells assessed as necrotic cells at 2.8 uM after 24 hrs by Annexin-V FITC/7-AAD staining based flow cytometric method (reference value: 0.032%). It is filed as functional. Background: In flow cytometry, cells or beads pass a laser one at a time.
Assay [5] has as its system EOL1. The assay is described as follows: Induction of apoptosis in human EOL-1 cells assessed as necrotic cells at 1.1 uM after 24 hrs by Annexin-V FITC/7-AAD staining based flow cytometric method (reference value: 0.032%). It is filed as functional.
Assay [6] concerns MOLM-13. The assay is described as follows: Induction of apoptosis in human MOLM13 cells assessed as live cells at 1.1 uM after 24 hrs by Annexin-V FITC/7-AAD staining based flow cytometric method (reference value: 86.8%). It is filed as functional.
For assay [7], the system named is EOL1. The assay is described as follows: Induction of apoptosis in human EOL-1 cells assessed as early apoptotic cells at 1.1 uM after 24 hrs by Annexin-V FITC/7-AAD staining based flow cytometric method (reference value: 1.94%). It is filed as functional.
Assay [8] deals with EOL1. The experiment in a line: Induction of apoptosis in human EOL-1 cells assessed as necrotic cells at 0.56 uM after 24 hrs by Annexin-V FITC/7-AAD staining based flow cytometric method (reference value: 0.032%). It is filed as functional.
Assay [9] has as its system EOL1. The experiment in a line: Induction of apoptosis in human EOL-1 cells assessed as late apoptotic cells at 1.1 uM after 24 hrs by Annexin-V FITC/7-AAD staining based flow cytometric method (reference value: 0.535%). It is filed as functional.
Assay [10] relates to EOL1. The assay is described as follows: Induction of apoptosis in human EOL-1 cells assessed as early apoptotic cells at 0.56 uM after 24 hrs by Annexin-V FITC/7-AAD staining based flow cytometric method (reference value: 1.94%). It is filed as functional.
Assay [11] deals with MOLM-13. The experiment in a line: Induction of apoptosis in human MOLM13 cells assessed as necrotic cells at 1.1 uM after 24 hrs by Annexin-V FITC/7-AAD staining based flow cytometric method (reference value: 0%). It is filed as functional.
For assay [12], the system named is MOLM-13. The assay is described as follows: Induction of apoptosis in human MOLM13 cells assessed as necrotic cells at 2.8 uM after 24 hrs by Annexin-V FITC/7-AAD staining based flow cytometric method (reference value: 0%). It is filed as functional.
The test system of assay [13] is MOLM-13. The experiment in a line: Induction of apoptosis in human MOLM13 cells assessed as early apoptotic cells at 1.1 uM after 24 hrs by Annexin-V FITC/7-AAD staining based flow cytometric method (reference value: 11.8%). It is filed as functional.
Assay [14] has as its system MOLM-13. The experiment in a line: Induction of apoptosis in human MOLM13 cells assessed as necrotic cells at 0.56 uM after 24 hrs by Annexin-V FITC/7-AAD staining based flow cytometric method (reference value: 0%). It is filed as functional.
Assay [15] deals with EOL1. The assay is described as follows: Induction of apoptosis in human EOL-1 cells assessed as live cells at 2.8 uM after 24 hrs by Annexin-V FITC/7-AAD staining based flow cytometric method (reference value: 97.5%). It is filed as functional.
The target in assay [16] is Transcription factor p65 (Homo sapiens) (UniProt Q04206). The assay is described as follows: Inhibition of NFkappaB p65 in human EOL-1 cells at 10 uM after 72 hrs by immunoblotting method. It is filed as cell-based. The procedure, abridged:
as §3
In general terms: In western blotting, separated proteins are transferred to a membrane and probed.

For assay [17], the system named is EOL1. The assay is described as follows: Induction of apoptosis in human EOL-1 cells assessed as early apoptotic cells at 2.8 uM after 24 hrs by Annexin-V FITC/7-AAD staining based flow cytometric method (reference value: 1.94%). It is filed as functional.
Assay [18] concerns MOLM-13. The experiment in a line: Induction of apoptosis in human MOLM13 cells assessed as caspase-3 activation at 10 uM after 72 hrs by immunoblotting analysis. It is filed as functional, cell-based. Put shortly:
as §2

For assay [19], the system named is EOL1. The assay is described as follows: Cytotoxicity against human EOL-1 cells after 72 hrs by MTS assay. It is filed as functional, cell-based. The settings on record: EOL1, 72 h.
The test system of assay [20] is MOLM-13. The experiment in a line: Induction of apoptosis in human MOLM13 cells assessed as early apoptotic cells at 0.56 uM after 24 hrs by Annexin-V FITC/7-AAD staining based flow cytometric method (reference value: 11.8%). It is filed as functional.
The subject of assay [21] is EOL1. The experiment in a line: Induction of apoptosis in human EOL-1 cells assessed as live cells at 0.56 uM after 24 hrs by Annexin-V FITC/7-AAD staining based flow cytometric method (reference value: 97.5%). It is filed as functional.
The test system of assay [22] is MOLM-13. The experiment in a line: Induction of apoptosis in human MOLM13 cells assessed as live cells at 0.56 uM after 24 hrs by Annexin-V FITC/7-AAD staining based flow cytometric method (reference value: 86.8%). It is filed as functional.
In assay [23] the test system is MOLM-13. The assay is described as follows: Induction of apoptosis in human MOLM13 cells assessed as late apoptotic cells at 0.56 uM after 24 hrs by Annexin-V FITC/7-AAD staining based flow cytometric method (reference value: 1.43%). It is filed as functional.
Assay [24] relates to MOLM-13. The experiment in a line: Induction of apoptosis in human MOLM13 cells assessed as live cells at 2.8 uM after 24 hrs by Annexin-V FITC/7-AAD staining based flow cytometric method (reference value: 86.8%). It is filed as functional.
Assay [25] deals with EOL1. The assay is described as follows: Induction of apoptosis in human EOL-1 cells assessed as live cells at 1.1 uM after 24 hrs by Annexin-V FITC/7-AAD staining based flow cytometric method (reference value: 97.5%). It is filed as functional.
The subject of a further assay is HT-29. The experiment in a line: Cytotoxicity against human HT-29 cells after 72 hrs by MTS assay. It is filed as functional, cell-based. As to conditions: HT-29, 72 h. A general note: Formazan colour is commonly taken as a measure of viable cells.
Assay [26] relates to EOL1. The experiment in a line: Synergistic antileukemic activity against human EOL-1 cells assessed as concentration required for <= 75% cell survival after 72 hrs in presence of midostaurin by CellTiter 96 AQueous One solution cell proliferation assay. It is filed as functional.
Assay [27] relates to EOL1. The assay is described as follows: Induction of apoptosis in human EOL-1 cells assessed as late apoptotic cells at 2.8 uM after 24 hrs by Annexin-V FITC/7-AAD staining based flow cytometric method (reference value: 0.535%). It is filed as functional.
The subject of assay [28] is MOLM-13. The experiment in a line: Induction of apoptosis in human MOLM13 cells assessed as early apoptotic cells at 2.8 uM after 24 hrs by Annexin-V FITC/7-AAD staining based flow cytometric method (reference value: 11.8%). It is filed as functional.
Assay [29] concerns EOL1. The assay is described as follows: Induction of apoptosis in human EOL-1 cells assessed as caspase-3 activation at 10 uM after 72 hrs by immunoblotting analysis. It is filed as functional, cell-based. Put shortly:
as §1

Assay [30] relates to EOL1. The experiment in a line: Induction of apoptosis in human EOL-1 cells assessed as late apoptotic cells at 0.56 uM after 24 hrs by Annexin-V FITC/7-AAD staining based flow cytometric method (reference value: 0.535%). It is filed as functional.
For assay [31], the system named is MOLM-13. The assay is described as follows: Induction of apoptosis in human MOLM13 cells assessed as late apoptotic cells at 2.8 uM after 24 hrs by Annexin-V FITC/7-AAD staining based flow cytometric method (reference value: 1.43%). It is filed as functional.
The subject of assay [32] is MOLM-13. The experiment in a line: Synergistic antileukemic activity against human MOLM13 cells assessed as concentration required for <= 75% cell survival after 72 hrs in presence of midostaurin by CellTiter 96 AQueous One solution cell proliferation assay. It is filed as functional.
For assay [33], the system named is MOLM-13. The assay is described as follows: Induction of apoptosis in human MOLM13 cells assessed as late apoptotic cells at 1.1 uM after 24 hrs by Annexin-V FITC/7-AAD staining based flow cytometric method (reference value: 1.43%). It is filed as functional.
The subject of assay [34] is MOLM-13. The assay is described as follows: Cytotoxicity against human MOLM13 cells after 72 hrs by MTS assay. It is filed as functional, cell-based. As to conditions: MOLM-13, 72 h.

Turning to `CO[C@@H]1[C@H](N(C)C(=O)c2ccccc2)C[C@H]2O[C@]1(C)n1c3ccccc3c3c4c(c5c6ccccc6n2c5c31)C(=O)NC4`, the outcome in the assay on EOL1 [1] and with MOLM-13 [2] was Active.
For the compound `C=C(C)C(=O)O[C@H]1C[C@@]2(C)OC(=CC2=O)/C(CO)=C\[C@H]2OC(=O)C(=C)[C@H]12` [GOIAZENSOLIDE], the inhibition entry in assay [3] and in assay [16] was “Active” in each case. The Activity in the assay with EOL1 [4] is reported as 0.189%; in the assay on EOL1 [5] it was 2.4%; in the assay with MOLM-13 [6], 2.54%; with EOL1 [7] it was 0.281%; in the assay with EOL1 [8], 0.306%; in the assay with EOL1 [9], 93.3%. In addition, the Activity was 1.84% in the assay with EOL1 [10]; 1.86% with MOLM-13 [11]; 1.96% in the assay with MOLM-13 [12]; 0.958% in the assay on MOLM-13 [13]; 0.392% with MOLM-13 [14]; 0.01% in the assay on EOL1 [15]. The Activity in the assay with EOL1 [17] turned out to be 0%; in the assay on MOLM-13 [20] it was 14.7%; with EOL1 [21], 91.7%; in the assay with MOLM-13 [22], 81.8%; in the assay on MOLM-13 [23] it was 3.18%; with MOLM-13 [24], 0.135%. The Activity in the assay with EOL1 [25] came to 3.99%; in the assay with EOL1 [26] it was 0.56 µM; in the assay with EOL1 [27] it was 99.8%; with MOLM-13 [28], 0.203%; in the assay on EOL1 [30], 6.18%; in the assay on MOLM-13 [31], 97.7%. The results for the Activity with MOLM-13 [32] and in the assay with MOLM-13 [33] were 0.42 µM and 94.6%, respectively. The result with MOLM-13 [18] and in the assay on EOL1 [29] was Active. Also, the IC50 in the assay with EOL1 [19] was found to be 1100 nM; in the assay with HT-29, 560 nM; with MOLM-13 [34], 860 nM.

The term IC50 denotes the concentration at which inhibition is half-maximal. Higher therefore signals lower potency.
